Results taken from ChEMBL document CHEMBL5120853, “Tolypocladamide H and the Proposed Tolypocladamide NRPS in Tolypocladium Species” (J Nat Prod, 2022).
Where “and” joins values, the source holds several entries; their conditions need not be identical. Identical values can stand only once. Square brackets hold non-standard residues; d marks the D form. Peptide text beside a SMILES is read from it. * marks the point of attachment. Bmt = C/C=C/C[C@@H](C)[C@@H](O)[C@H](N)C(=O)O; Decanoyl = CCCCCCCCCC(=O)*; Leu(ol) = CC(C)C[C@H](N)CO; Aib = CC(C)(N)C(=O)O

Legend:
Enterococcus faecium = test: Antibacterial activity against Enterococcus faecium ATCC BAA-2317 assessed as inhibition of bacterial growth; format: functional
Summary of the method: (§1)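 Strains grown in ATCC-recommended media in culture tubes at 37 °C with shaking at 225 rpm for 3–8 h, back-diluted to about 10^6 cfu/mL, and incubated in triplicate in 384-well plates with a dilution series of test agent. DMSO vehicle served as negative control; linezolid (E. faecium) and ampicillin (S. aureus) were positive controls. MIC recorded.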

Staphylococcus aureus = test: Antibacterial activity against Staphylococcus aureus ATCC 25923 assessed as inhibition of bacterial growth; format: functional; summary of the method: as §1
[1] = Cytotoxicity against HUVEC assessed as reduction in cell viability incubated for 72 hrs by CellTiter-Glo luminescent cell viability assay; format: toxicity, cell-based; settings: human, HUVEC cells
Summary of the method: (§2)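 HUVECs (primary, limited passages) were kept in medium 200PRF with low serum growth supplement. HeLa and MCF-7 were kept in MEM with Earle's salts, L-glutamine, 10% FBS and 1% pen/strep. Cells were seeded at 5000 (HUVEC), 2000 (HeLa) or 3000 (MCF-7) per well and treated after 18 h for 72 h (final DMSO ≤0.1%). Viability read by ATP luminescence, vehicle = 100%; EC50 derived.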

MCF7 = test: Cytotoxicity against human MCF7 cells assessed as reduction in cell viability incubated for 72 hrs by CellTiter-Glo luminescent cell viability assay; format: functional, cell-based; settings: MCF7, 72 h; summary of the method: as §2
HeLa = test: Cytotoxicity against human HeLa cells assessed as reduction in cell viability incubated for 72 hrs by CellTiter-Glo luminescent cell viability assay; format: functional, cell-based; summary of the method: as §2

MIC (Enterococcus faecium) | MIC (Staphylococcus aureus) | Compound | EC50 at 72 h [1] | EC50 (MCF7) | EC50 (HeLa)
22 µg/mL and 16 µM | 11 µg/mL and 8 µM | C/C=C/C[C@@H](C)[C@@H](O)[C@H](NC(=O)[C@@H]1CCCN1C(=O)C(C)(C)NC(=O)CCCCCCCCC)C(=O)NC(C)(C)C(=O)N[C@@H](CCC(N)=O)C(=O)N[C@@H](CCC(N)=O)C(=O)NC(C)(C)C(=O)NC(C)(C)C(=O)N[C@@H](CCC(N)=O)C(=O)N[C@H](C(=O)N[C@H](CO)CC(C)C)C(C)C (Decanoyl-[Aib]P[Bmt][Aib]QQ[Aib][Aib]QV[Leu(ol)]) | 8 µM | 107 µM | 30 µM
30 µg/mL and 89 µM |  | CC(=O)NC[C@H]1CN(c2ccc(N3CCOCC3)c(F)c2)C(=O)O1 [LINEZOLID] |  |  | 
